Reference: ChEMBL document CHEMBL4673180, “Synthesis of quinone imine and sulphur-containing compounds with antitumor and trypanocidal activities: redox and biological implications” (RSC Med Chem, 2020)

Assays:
[1] = Selectivity index, ratio of IC50 for mouse L929 cells to IC50 for human HL-60cells after 72 hrs by MTT assay; assay type: toxicity; details: L929 cells versus HL-60 cells, read-out: Ratio IC50
Method in brief: (§1)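 Both cell types were kept in medium with 10% FBS, 2 mM L-glutamine and penicillin/streptomycin at 37 °C, 5% CO2. Seeding was 0.7 × 10^5 cells per well for HCT-116, 0.1 × 10^6 for the other lines. Cells got compound in DMSO (0.1% final) for 72 h, then 0.5 mg/mL MTT for 3 h, with formazan read at 550 nm. IC50 came from nonlinear regression over three independent experiments in triplicate. SI is the L929 IC50 divided by the cancer-line IC50.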

[2] = test system: K562; experiment: Cytotoxicity against human K562 cells assessed as reduction in cell viability after 72 hrs by MTT assay; assay type: functional, cell-based; details: K562, 72 h
Method in brief: (§2)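 Cells were grown in medium with 10% FBS, 2 mM L-glutamine, penicillin and streptomycin at 37 °C, 5% CO2. Seeding per well was 0.1 × 10^6 for leukaemia, PC3, L929 and NCI-H460, and 0.7 × 10^5 for HCT-116. Compounds in DMSO (0.1% final) were applied for 72 h. MTT (0.5 mg/mL) was added for 3 h, formazan dissolved in DMSO, and absorbance read at 550 nm. IC50 by nonlinear regression; three independent experiments in triplicate.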

[3] = test system: Trypanosoma cruzi; experiment: Antitrypanosomal activity against Trypanosoma cruzi Y strain bloodstream trypomastigotes assessed as lysis of parasite in presence of 5 % mouse blood incubated for 24 hrs by Neubauer chamber method; assay type: functional, organism-based
Method in brief: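 Y strain bloodstream trypomastigotes came from infected albino mice at peak parasitaemia, purified by differential centrifugation, in RPMI at 10^7 cells/mL with 10% mouse blood. They were mixed 1:1 with compound at twice the final concentration (5% blood final), 24 h at 4 °C, with DMSO ≤0.4% final. Neubauer chamber counting; IC50 is 50% lysis; at least three independent experiments.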

[4] = Selectivity index, ratio of IC50 for mouse L929 cells to IC50 for human NCI-H460 cells after 72 hrs by MTT assay; assay type: toxicity; details: L929 cells versus NCI-H460 cells, read-out: Ratio IC50; method in brief: as §1
[5] = test system: NCI-H460; experiment: Cytotoxicity against human NCI-H460 cells assessed as reduction in cell viability after 72 hrs by MTT assay; assay type: functional, cell-based; details: NCI-H460, 72 h
Method in brief: as §2, with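 “CO2.” for “CO2. Seeding per well was 0.1 × 10^6 for leukaemia, PC3, L929 and NCI-H460, and 0.7 × 10^5 for HCT-116.”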

[6] = test system: HCT-116; experiment: Cytotoxicity against human HCT-116 cells assessed as reduction in cell viability after 72 hrs by MTT assay; assay type: functional, cell-based; details: HCT-116, 72 h; method in brief: as §2
[7] = Cytotoxicity against albino Swiss mouse peritoneal macrophages assessed as reduction in cell viability incubated for 24 hrs by Presto blue assay; assay type: tissue-based, Macrophage; details: read-out: LC50
Method in brief: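 Primary peritoneal macrophages from Albino Swiss mice were seeded at 2.5 × 10^4 cells per well in RPMI-1640 (pH 7.2, 10% FBS, 2 mM glutamine) and grown 24 h at 37 °C. They were then treated 24 h at 37 °C with compound from DMSO stock (final DMSO ≤0.4%).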

[8] = Selectivity index, ratio of IC50 for mouse L929 cells to IC50 for human K-562 cells after 72 hrs by MTT assay; assay type: toxicity; details: L929 cells versus K-562 cells, read-out: Ratio IC50; method in brief: as §1
[9] = test system: HL-60; experiment: Cytotoxicity against human HL-60 cells assessed as reduction in cell viability after 72 hrs by MTT assay; assay type: functional, cell-based; details: HL-60, 72 h
Method in brief: as §2, with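 “CO2.” for “CO2. Seeding per well was 0.1 × 10^6 for leukaemia, PC3, L929 and NCI-H460, and 0.7 × 10^5 for HCT-116.”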

[10] = Selectivity index, ratio of IC50 for mouse L929 cells to IC50 for human PC3 cells after 72 hrs by MTT assay; assay type: toxicity; details: L929 cells versus PC3 cells, read-out: Ratio IC50; method in brief: as §1
[11] = Selectivity index, ratio of LC50 for cytotoxicity against albino Swiss mouse peritoneal macrophages to IC50 for Antitrypanosomal activity against Trypanosoma cruzi Y strain bloodstream trypomastigotes assessed as lysis of parasite in presence of 5 % mouse blood; assay type: toxicity
Method in brief: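 Y-strain bloodstream trypomastigotes came from infected albino mice at peak parasitaemia and were purified by differential centrifugation. They were resuspended at 10^7/mL in RPMI with 10% mouse blood and mixed 1:1 with compound at twice the final concentration (DMSO ≤0.4%). Incubation was 24 h at 4 °C (5% blood per footnote).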

[12] = test system: PC-3; experiment: Cytotoxicity against human PC-3 cells assessed as reduction in cell viability after 72 hrs by MTT assay; assay type: functional, cell-based; details: PC-3, 72 h; method in brief: as §2
[13] = Selectivity index, ratio of IC50 for mouse L929 cells to IC50 for human HCT116 cells after 72 hrs by MTT assay; assay type: toxicity; details: L929 cells versus HCT116 cells, read-out: Ratio IC50; method in brief: as §1
[14] = test system: L929; experiment: Cytotoxicity against mouse L929 cells assessed as reduction in cell viability after 72 hrs by MTT assay; assay type: cell-based; details: L929, 72 h; method in brief: as §2
[15] = Selectivity index, ratio of IC50 for mouse L929 cells to IC50 for human Lucena1 cells after 72 hrs by MTT assay
Method in brief: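 Selectivity index is the ratio of IC50 in murine L929 fibroblasts to IC50 in Lucena 1 cells, each measured by 72 h MTT assay (absorbance 550 nm). IC50 values came from nonlinear regression of three independent experiments in triplicate.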

[16] = Cytotoxicity against human Lucena1 cells assessed as reduction in cell viability after 72 hrs by MTT assay; assay type: functional, cell-based; details: Lucena 1, 72 h; method in brief: as §2

Row | SMILES | selectivity ratio at 72 h [1] | IC50 [2] [µM] | IC50 [3] [µM] | selectivity ratio at 72 h [4] | IC50 [5] [µM] | IC50 [6] [µM] | CC50 at 24 h [7] [µM] | selectivity ratio at 72 h [8] | IC50 [9] [µM] | selectivity ratio at 72 h [10] | selectivity ratio [11] | IC50 [12] [µM] | selectivity ratio at 72 h [13] | IC50 [14] [µM] | Ratio IC50 [15] | IC50 [16] [µM]
1 | Cc1ccc(S(=O)(=O)n2cc(COC3=C/C(=N\c4ccc(F)cc4)c4ccccc4C3=O)nn2)cc1 | 2.6 | 7.7 | > 500 | 2.7 | 7.36 | 5.75 | 26.9 | 2.6 | 7.52 | 9.8 | > 18.6 | 2.03 | 3.5 | > 20 | 3 | 6.58
2 | Cc1ccc(S(=O)(=O)n2cc(COC3=C/C(=N\c4ccc(I)cc4)c4ccccc4C3=O)nn2)cc1 | 2.6 | 10.8 | > 500 | 1 | > 16.4 | > 16.4 | > 100 | 1.5 | 6.31 | 1 |  | > 16.4 | 1 | > 16.4 | 5.6 | 2.9
3 | C#CCOC1=C/C(=N\c2ccc(I)cc2)c2ccccc2C1=O | 2 | 17 |  | 1 | > 20 | 16.5 |  | 1.4 | 11.9 | 1 |  | > 20 | 1.5 | > 20 | 1.6 | 15.1
4 | COc1cccc2c1C(=O)c1c(O)c3c(c(O)c1C2=O)C[C@@](O)(C(=O)CO)C[C@@H]3O[C@H]1C[C@H](N)[C@H](O)[C@H](C)O1 [DOXORUBICIN] |  | 0.49 |  |  |  |  |  |  |  |  |  |  |  |  |  | 0.18
5 | C#CCOC1=C/C(=N\c2ccc(OC)cc2)c2ccccc2C1=O | 4.4 | > 20 |  | 3.3 | 9.45 | 10.7 |  | 1 | 7.18 | 3.6 |  | 8.82 | 2.9 | > 20 | 2.8 | 11.4
6 | C#CCOC1=C/C(=N\c2ccc(C(C)=O)cc2)c2ccccc2C1=O | 1.1 | > 20 |  | 1 | > 20 | > 20 |  | 1 | > 20 | 24 |  | 12.5 | 1 | > 20 | 1.9 | 16.2
7 | C#CCOC1=C/C(=N\c2ccc(C)cc2)c2ccccc2C1=O | 2.8 | > 20 |  | 2 | 16.9 | > 20 |  | 1.5 | 12 | 1.8 |  | 18.4 | 1.6 | > 20 | 2.4 | 14.1
